Measured values pooled from the literature.
Compare with care: the assays were run in different laboratories. ≈ marks a conversion by molar mass, not a printed value.

CCCCCCN(CC1COC2(CCN(C(=O)C3(c4ccccc4)CCCC3)CC2)O1)S(=O)(=O)N(C)Cc1ccccc1 (centres unmarked)  inhibition (Chikungunya virus; viral replication, inhibitor; 40 µM): 70%
Cc1ccc(C=Nc2ccc(SCc3cc(=O)c(O)co3)cc2)cc1  IC50 (DPPH scavenging, absorbance; 30 min): 9.06 µM
O=c1c2ccccc2[se]n1-c1ccccc1  IC50 (Chikungunya virus; viral replication; Vero; 24 h): 2.02 µM
COc1ccc(C=Nc2ccc(SCc3cc(=O)c(O)co3)cc2)cc1  IC50 (DPPH scavenging, absorbance; 30 min): 15.6 µM
CC[C@H](C)C[C@H](C)CCCCCCCCC(=O)N[C@H]1C[C@@H](O)[C@@H](NCCN)NC(=O)[C@@H]2[C@@H](O)CCN2C(=O)[C@H]([C@H](O)CCN)NC(=O)[C@H]([C@H](O)[C@@H](O)c2ccc(O)cc2)NC(=O)[C@@H]2C[C@@H](O)CN2C(=O)[C@H]([C@@H](C)O)NC1=O  MFC (Candidozyma auris; microbial killing, broth dilution; 48 h): 8 µg/mL (≈ 7.32 µM)
Cc1ccc(CNC(=O)c2cn(Cc3ccc(Cl)cc3)c3ccc(Oc4ccccc4)cc3c2=O)cc1  IC50 (MCF7; cell growth or viability, MTT; 48 h): 105 µM
CC(C)C[C@@H](NC(=O)[C@H](C)NC(=O)CNC(=O)[C@@H](NC=O)C(C)C)C(=O)N[C@@H](C)C(=O)N[C@@H](C(=O)N[C@H](C(=O)N[C@@H](C(=O)N[C@@H](Cc1c[nH]c2ccccc12)C(=O)N[C@H](CC(C)C)C(=O)N[C@@H](Cc1ccc2[nH]ccc2c1)C(=O)N[C@H](CC(C)C)C(=O)N[C@@H](Cc1c[nH]c2ccccc12)C(=O)N[C@H](CC(C)C)C(=O)N[C@@H](Cc1c[nH]c2ccccc12)C(=O)NCCO)C(C)C)C(C)C)C(C)C  GI50 (MCF7; cell growth or viability, SRB; 48 h): 0.106 µM
O=C(NCc1ccc(Cl)cc1)c1cn(Cc2ccc(Cl)cc2)c2ccc(Oc3ccccc3)cc2c1=O  IC50 (MCF7; cell growth or viability, MTT; 48 h): 171 µM
O=c1cc(CSc2ccc(N=Cc3ccccc3C(F)(F)F)cc2)occ1O  IC50 (DPPH scavenging, absorbance; 30 min): 36.2 µM
O=C(NCc1ccccc1)c1cn(Cc2ccc(C(F)(F)F)cc2)c2ccc(Oc3ccccc3)cc2c1=O  IC50 (MCF7; cell growth or viability, MTT; 48 h): 6.43 µM
O=c1cc(CSc2ccc(N=Cc3ccc(O)cc3)cc2)occ1O  IC50 (DPPH scavenging, absorbance; 30 min): 8.85 µM
CC(C)(C(=O)N1CCC2(CC1)OCC(CN1CCCCS1(=O)=O)O2)c1ccccc1 (centres unmarked)  inhibition (Chikungunya virus; viral replication, inhibitor; 40 µM): < 50%
O=C(NCc1ccc(F)cc1)c1cn(Cc2ccc(C(F)(F)F)cc2)c2ccc(Oc3ccccc3)cc2c1=O  IC50 (MCF7; cell growth or viability, MTT): < 12 µM
O=c1cc(CSc2ccc(N=Cc3ccc([N+](=O)[O-])cc3)cc2)occ1O  IC50 (DPPH scavenging, absorbance; 30 min): 28.5 µM
CC(C)C[C@@H](NC(=O)[C@H](C)NC(=O)CNC(=O)[C@@H](NC=O)C(C)C)C(=O)N[C@@H](C)C(=O)N[C@@H](C(=O)N[C@H](C(=O)N[C@@H](C(=O)N[C@@H](Cc1c[nH]c2ccccc12)C(=O)N[C@H](CC(C)C)C(=O)N[C@@H](Cc1cc2ccccc2[nH]1)C(=O)N[C@H](CC(C)C)C(=O)N[C@@H](Cc1c[nH]c2ccccc12)C(=O)N[C@H](CC(C)C)C(=O)N[C@@H](Cc1c[nH]c2ccccc12)C(=O)NCCO)C(C)C)C(C)C)C(C)C  GI50 (MCF7; cell growth or viability, SRB; 48 h): 0.0233 µM
O=C(N1CCC2(CC1)OCC(CN1CCCCS1(=O)=O)O2)C1(c2ccc(Cl)cc2)CCCC1 (centres unmarked)  inhibition (Chikungunya virus; viral replication, inhibitor; 40 µM): 55%
O=C(NCc1ccc(F)cc1)c1cn(Cc2ccc(F)cc2)c2ccc(Oc3ccccc3)cc2c1=O  IC50 (MCF7; cell growth or viability, MTT; 24 h): > 500 µM
